NS3 helicase inh – inhibitors of HCV NS3 helicase, primary screen, biochemical, Cy5 molecular beacon fluorescence | Hepatitis C virus NS3 helicase | NS3 helicase DNA unwinding | inhibition, % at 10.9 µM | actives 0.56% (n = 290,000);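 active means inhibition above the mean of all tested compounds plus 3 SD, set per campaign, cut at about 35% in these data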
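Assay system – hepatitis C virus NS3 helicase domain fragment enzyme · Buffer or medium – MOPS pH 6.5, MgCl2, DTT, Tween20, BSA · Reagent – Cy5/quencher beacon DNA duplex and ATP to start · Compound – single 10.9 µM dose · Timing – 1 h at 25 °C · Technique – Cy5 beacon fluorescence read at start and 1 h · Measure – % inhibition of unwinding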
PABP1 MLLE inh – inhibitors of PABP1 MLLE–PAM2 peptide binding, primary screen, biochemical, fluorescence polarization, FITC-PAM2, GST-MLLE | Polyadenylate-binding protein 1 (Homo sapiens), P11940 | inhibition, % at 20 µM | actives 0.36% (n = 360,000); in the data active means inhibition above about 35%, passing the limit was not always enough
HCV core dimer – inhibitors of HCV core protein dimerization, primary screen, biochemical, TR-FRET, high-throughput. TR-FRET GST/Flag-core106 dimerization, 1536-well. inhibition, % at 5 µM. actives 0.33% (n = 300,000);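 active means inhibition above the mean of all tested compounds plus 3 SD, set per screening campaign, cut at about 45% in these data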
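Assay system: tagged HCV core106 pair (GST and Flag); medium: KF-containing HEPES buffer, pH 7.45, DTT, CHAPS, BSA; also added: Eu donor and XL665 acceptor anti-tag antibodies; dosing: 5 µM single dose; timing: compound-protein-antibody incubation 4 h at 22.5 °C; signal: TR-FRET 671 and 617 nm emission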
PABP FP inh – PABP poly(A) RNA binding inhibitors, primary screen, biochemical, fluorescence polarization, uHTS | Polyadenylate-binding protein 1 (Homo sapiens), P11940 | inhibition, % at 35 µM | actives 1% (n = 290,000);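 further: calls also rest on retests at 20 µM and on dose response follow-up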
DNA FID counter-1 – compounds displacing fluorescent DNA intercalator, primary screen, artefact control for HCV NS3 helicase inhibitor project, biochemical, FID fluorescence; DNA fluorescent intercalator displacement; actives 0.17% (n = 290,000); inhibition, % at 7.9 µM; in the data active means inhibition above about 37%;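 further: higher means more ethidium bromide displaced from hairpin DNA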
eIF4H inh – human eIF4H binding inhibitors, primary screen, translation initiation inhibitor project, biochemical, uHTS, fluorescence polarization | Eukaryotic translation initiation factor 4H (Homo sapiens), Q15056 | eIF4H fluorescence polarization binding assay | inhibition, % at 35 µM | actives 0.94% (n = 290,000) | AID 2012, 2009;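 further: calls also rest on retests at 20 µM and on dose response follow-up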
NS3 helicase cf – HCV NS3 helicase inhibitors, retest, confirmation, biochemical, Cy5 molecular beacon fluorescence, triplicate; shares compounds with NS3 helicase inh; NS3 helicase DNA unwinding; inhibition, % at 10.9 µM; actives 31% (n = 1,600);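 active means inhibition above the mean of all tested compounds plus 3 SD, cutoff set per campaign, cut at about 36% in these data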
DNA FID counter-2 – compounds displacing fluorescent DNA intercalator, artefact control for HCV NS3 helicase inhibitor project, biochemical, FID fluorescence, triplicate. actives 4% (n = 1,600). DNA fluorescent intercalator displacement. shares compounds with NS3 helicase inh. inhibition, % at 7.9 µM; in the data active means inhibition above about 37%;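 further: higher means more displacement of ethidium bromide from the DNA hairpin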
FID counter DR – compounds displacing fluorescent intercalator from DNA, dose response, counter-screen for HCV NS3 helicase inhibitor project, biochemical, fluorescence; 120 tested, under 10 active; fluorescent intercalator displacement from DNA; shares compounds with NS3 helicase inh; IC50, µM
Numbers stand for hits; n = inactive; u = inconclusive; x = not tested or not shown. Compounds with a hit are over-represented: about 2% of the library has one in this group of screens. Unless noted, how the calls were made is not given here.

SMILES	NS3 helicase inh	PABP1 MLLE inh	HCV core dimer	PABP FP inh	DNA FID counter-1	eIF4H inh	NS3 helicase cf	DNA FID counter-2	others
Cc1oc2c(c(C)cc3oc(=O)c(CC(=O)N[C@@H](CC(C)C)C(=O)O)c(C)c32)c1C	47.3	n	x	n	n	n	n	n
O=C(O)c1cc(-c2ccc(/C=c3\sc4nc5ccc(Br)cc5n4c3=O)o2)ccc1Cl	38	x	n	54	n	55	73	n
CC(C)NC(=O)CSc1nc(N)c(NC(=O)c2ccccc2F)c(=O)[nH]1	65	n	n	n	n	n	n	n
O=C(O)Cc1sc(N/N=C\c2ccncc2)nc1-c1ccccc1	54.9	n	n	n	n	n	n	n
CCOC(=O)C1(C)CCN1C(=O)c1cc(OC)ccc1Br (stereo unspecified)	x	n	x	x	x	x	x	x
CCS(=O)(=O)C1=NN2C(=N)/C(=C\c3ccc(OCCOc4cccc(OC)c4)c(OC)c3)C(=O)N=C2S1	46	n	n	n	n	n	63	n
CC(=O)N(C)c1ccc(N=Cc2c(O)ccc3ccccc23)cc1	36	n	n	n	n	n	n	n
O=C1CC(=O)N(c2ccccc2)N1c1ccccc1	38.4	n	n	n	n	u	n	n
C=CCN1C(=O)/C(=C/c2ccc(-c3ccc(F)cc3)o2)SC1=S	78.3	n	n	n	n	n	n	n
Cc1nn(Cc2ccc(Cl)cc2)c(C)c1NC(=O)c1noc2c1CCc1ccccc1-2	57	n	n	n	n	n	n	n
C#CCOCCOCCOCCNc1nc(N2CCN(C(=O)Cn3cc(CCCN=C(N)N)nn3)CC2)nc(N2CCN(C(=O)[C@H]([C@@H](C)CC)n3cc(CCCN=C(N)N)nn3)CC2)n1	n	x	x	n	n	n	x	x
CC(C)[C@H](NC(=O)[C@@H]1Cc2c([nH]c3ccccc23)C2c3ccccc3C(=O)N21)C(=O)N1CCC[C@H]1C(=O)O (stereo partly specified)	x	n	x	x	x	x	x	x
Cc1cc(NC(=O)/C=C/c2ccco2)ccc1NC(=O)c1ccccc1	n	n	n	n	n	n	x	x
C/C(=N/NC(=O)c1ccc(C)s1)c1ccncc1	n	n	x	n	n	n	x	x
CCc1nnc(NS(=O)(=O)c2ccc(NC(=S)NC(=O)c3ccccc3)cc2)s1	45.5	n	n	n	n	n	65.5	n
O/N=C/c1ccc2cccc(OCc3ccccc3)c2n1	n	n	n	n	n	n	x	x
O=C(COC(=O)/C=C/c1ccco1)Nc1ccccc1	n	n	n	n	n	n	x	x
COCCCNc1oc(COc2ccc(Cl)cc2Cl)nc1C#N	n	n	n	n	n	n	x	x
CCn1cc(S(=O)(=O)Nc2cccnc2)cn1	n	n	n	n	n	n	x	x
COc1cccc(C2C(C(=O)c3cc4ccccc4o3)=C(O)C(=O)N2c2cc(C)on2)c1 (stereo unspecified)	41.2	n	n	n	n	n	105.1	n
O=C1Nc2ccccc2N=C(c2ccc3c(c2)OCO3)C1N(C(=O)c1ccc2ccccc2c1)C1CC1 (stereo unspecified)	x	n	x	x	x	x	x	x
Cn1ncc2c1NC(c1ccc(F)cc1)SCC2=O (stereo unspecified)	x	n	x	x	x	x	x	x
CCOC(=O)c1ccc(N2C(=O)C(O)=C(C(C)=O)C2c2ccc([N+](=O)[O-])cc2)cc1 (stereo unspecified)	45.3	n	n	n	n	n	36.3	n
CCOC(=O)NC1(NC2CCCCC2)Oc2ccccc2O1	37.8	n	n	n	n	n	n	n
Cc1ccc(-n2cccc2/C=C2\C(=N)N3N=C(c4ccco4)SC3=NC2=O)cc1	42.5	n	n	n	n	n	85.0	n	FID counter DR=n
SMILES	NS3 helicase inh	PABP1 MLLE inh	HCV core dimer	PABP FP inh	DNA FID counter-1	eIF4H inh	NS3 helicase cf	DNA FID counter-2	others
COC(=O)c1sc(N2C(=O)C(O)=C(C(=O)c3ccc(C)o3)C2c2cc(OC)ccc2OC)nc1C (stereo unspecified)	53.6	n	n	n	n	n	92.8	n	FID counter DR=n
O=C(NC(=S)NC1CCSC1=O)c1ccccc1 (stereo unspecified)	n	n	n	n	n	n	x	x
CC(=O)Nc1c2c3c(cccc3n(C)c1=O)C(=O)c1ccccc1-2	n	n	n	n	n	n	x	x
Cn1cccc1CC(=O)NNC(=S)Nc1ccc(F)cc1	36	n	n	n	n	n	n	n
Cc1ccc(NC(=O)COC(=O)COc2cccc3c2OC(C)(C)C3)c(C)c1	x	n	n	x	x	x	x	x
O=C(Nc1ccnn1C1CCN(Cc2cccc(OCCO)c2)CC1)C1CC1	n	n	n	n	n	n	x	x
O=[N+]([O-])/C(C=Nc1ccccc1O)=C\Nc1ccccc1O	38.3	n	x	n	n	n	n	n
Clc1cccc(C2Nc3cccc4cccc(c34)N2)c1Cl	49	n	n	70	n	103	n	n
CNC(C)C#Cc1ccc2sc3cccc(OC)c3c(=O)c2c1 (stereo unspecified)	39	n	n	n	n	n	n	n
CC1=CC(C)(C)Nc2ccc(OC(=O)CN3C(=O)c4cccc5cccc(c45)C3=O)cc21	39	n	n	n	n	n	n	n
Cc1ccc2c(nc3s/c(=C\c4ccc(-c5ccccc5C(=O)O)o4)c(=O)n32)c1C	43.8	n	n	n	n	n	65.4	50.5
COc1ccc(NC(=O)CN(C)C(=O)Cc2ccc3c(c2)CCC3)cc1	n	n	n	n	n	n	x	x
COc1ccc2nc3cc(Cl)ccc3c(Nc3cc(C(C)C)c(O)cc3C)c2c1	n	n	n	n	n	n	x	x
O=c1c2c([nH]c3ccccc13)C(=C1CCCC1)CC2	n	n	n	70	n	82	x	x
Cc1ccccc1-n1c(SCC(=O)N/N=C/c2c(C)nn(-c3ccccc3)c2C)nc2ccccc2c1=O	n	n	n	n	n	n	x	x
Cc1ccc(S(=O)(=O)NCCCCCC(=O)NCCc2ccccc2)cc1	43.2	n	n	n	n	n	n	n

Compound activity deposited in PubChem by several laboratories.
